In brackets after ≈: the same amount, converted by molar mass. Activity calls are given as the source filed them. The calls are words filed in the database; no cut-off is given here.
Key:
Staphylococcus aureus [1] = experiment: Bactericidal activity against methicillin-resistant Staphylococcus aureus DM21455 up to 4 hrs by time kill assay; type: functional
Outline: (§1)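 Time-kill. Starting inoculum 10^5−10^6 CFU/mL, exposed to 0.5×, 1×, 2× and 4× MIC at 35 °C. Colonies were counted after 24 h at 35 °C and CFU/mL calculated. Biological replicates.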

Staphylococcus aureus [2] = experiment: Antibacterial activity against methicillin-sensitive Staphylococcus aureus DM4583R after 24 hrs by broth microdilution method; type: functional
Outline: (§2)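 Broth microdilution per CLSI in cation-adjusted Mueller−Hinton broth, in tubes. Compounds dissolved in H2O or DMF, then diluted in PBS to 1000 μg/mL stocks. Serial 2-fold dilutions were made, with final DMF 2.5%. Organisms were grown on TSA at 35 °C for 20 h and adjusted to ~5× 10^5 CFU/mL. Tubes were incubated at 35 °C for 24 h. MIC was the lowest concentration with no visible growth versus control. Biological replicates.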

Staphylococcus aureus [3] = experiment: Antibacterial activity against methicillin-sensitive Staphylococcus aureus ATCC 29737 after 24 hrs by broth microdilution method; type: functional; conditions: ATCC 29737, 24 h; outline: as §2
Staphylococcus aureus [4] = experiment: Antibacterial activity against methicillin-sensitive Staphylococcus aureus ATCC 6538 after 24 hrs by broth microdilution method; type: functional; conditions: ATCC 6538, 24 h; outline: as §2
[5] = Ratio of HC50 for New Zealand white rabbit RBC to MIC for methicillin-sensitive Staphylococcus aureus DM4583R
Outline: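 HC50 measured on fresh New Zealand white rabbit RBCs, washed three times in PBS, at 4% v/v final. Cells were incubated with 2-fold serial dilutions (DMF final 0.5%) at 37 °C for 1 h, then centrifuged. Supernatant absorbance was read at 576 nm, with PBS as 0% and 2% Triton X-100 as 100% lysis. HC50 is the concentration lysing 50% of cells, divided by MIC from broth microdilution.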

Staphylococcus aureus [6] = experiment: Bactericidal activity against methicillin-resistant Staphylococcus aureus DM21455 assessed as log reduction in bacterial count at 4 times MIC up to 30 mins by time kill assay; type: functional; outline: as §1
[7] = Cytotoxicity against human Corneal fibroblasts assessed cell viability at 30 uM after 24 hrs by Cell Titer-Glo luminescent assay; type: cell-based, Corneal fibroblast; conditions: read-out: Activity
Outline: (§3)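 ATP luminescence viability in human corneal fibroblasts, ~10000 cells per well, duplicate wells. After 24 h exposure the plate is equilibrated 0.5 h at 22 °C before Cell Titer-Glo addition and luminescence read. 1% Triton X-100 serves as positive control, medium-treated cells as negative control. Biological replicates.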

Staphylococcus aureus [8] = experiment: Antibacterial activity against Staphylococcus aureus DM4001R after 24 hrs by broth microdilution method; type: functional; outline: as §2
Staphylococcus aureus [9] = experiment: Antibacterial activity against methicillin-resistant Staphylococcus aureus BAA-38 after 24 hrs by broth microdilution method; type: functional; conditions: BAA-38, 24 h; outline: as §2
[10] = Cytotoxicity in human Corneal fibroblasts assessed as LDH release at 10 uM after 24 hrs; type: cell-based; conditions: corneal fibroblast
Outline: (§4)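 Human corneal fibroblasts are exposed to test samples for 24 h, and cytotoxicity is read as LDH leakage into the medium. Biological replicates.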

Staphylococcus aureus [11] = experiment: Bactericidal activity against methicillin-resistant Staphylococcus aureus DM21455 assessed as log reduction in bacterial count at 2 times MIC up to 30 mins by time kill assay; type: functional; outline: as §1
Staphylococcus aureus [12] = experiment: Antibacterial activity against methicillin-resistant Staphylococcus aureus DM 21455 after 24 hrs by broth microdilution method; type: functional; conditions: DM 21455, 24 h; outline: as §2
Staphylococcus aureus [13] = experiment: Antibacterial activity against methicillin-resistant Staphylococcus aureus DB57964 after 24 hrs by broth microdilution method; type: functional; conditions: DB57964, 24 h; outline: as §2
Staphylococcus aureus [14] = experiment: Antibacterial activity against methicillin-resistant Staphylococcus aureus ATCC 43300 after 24 hrs by broth microdilution method; type: functional; conditions: ATCC 43300, 24 h; outline: as §2
[15] = Cytotoxicity against human Corneal fibroblasts assessed cell viability at 100 uM after 24 hrs by Cell Titer-Glo luminescent assay; type: cell-based, Corneal fibroblast; conditions: read-out: Activity; outline: as §3
[16] = Cytotoxicity in human Corneal fibroblasts assessed as LDH release at 30 uM after 24 hrs; type: cell-based; conditions: corneal fibroblast; outline: as §4
Staphylococcus aureus [17] = experiment: Antibacterial activity against methicillin-resistant Staphylococcus aureus ATCC 700699 after 24 hrs by broth microdilution method; type: functional; conditions: ATCC 700699, 24 h; outline: as §2
Staphylococcus aureus [18] = experiment: Antibacterial activity against methicillin-resistant Staphylococcus aureus DB6506 after 24 hrs by broth microdilution method; type: functional; conditions: DB6506, 24 h; outline: as §2
[19] = Cytotoxicity in human Corneal fibroblasts assessed as LDH release at 80 uM after 24 hrs; type: cell-based; conditions: corneal fibroblast; outline: as §4
Staphylococcus aureus [20] = experiment: Antibacterial activity against methicillin-sensitive Staphylococcus aureus ATCC 29213 after 24 hrs by broth microdilution method; type: functional; conditions: ATCC 29213, 24 h; outline: as §2
Staphylococcus aureus [21] = experiment: Antibacterial activity against Staphylococcus aureus ATCC 29213 after 17 passages; type: functional
Staphylococcus aureus [22] = experiment: Antibacterial activity against methicillin-sensitive Staphylococcus aureus DM4299 after 24 hrs by broth microdilution method; type: functional; conditions: DM4299, 24 h; outline: as §2
Staphylococcus aureus [23] = experiment: Bactericidal activity against methicillin-resistant Staphylococcus aureus DM9808R assessed as log reduction in bacterial count up to 4 hrs by time kill assay; type: functional; outline: as §1
Lipid bilayer [24] = experiment: Membrane permeabilization activity in DOPE/DOPG large unilamellar liposomes assessed as leakage of calcein at 1:8 compound to lipid ratio by fluorescence assay
Outline: (§5)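 Calcein-loaded 100 nm LUVs of DOPE/DOPG (3:1, w/w), made by film hydration in 80 mM calcein, 100 mM NaCl, 50 mM HEPES, 0.3 mM EDTA, pH 7.4. Liposomes 50 μM, 0.5% DMF, room temperature. Read at ex 490/em 520 nm every 2 min for 30 cycles. % leakage normalized to 0.1% Triton X-100 (100%) and 0.5% DMF (0%). Biological replicates.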

Staphylococcus aureus [25] = experiment: Antibacterial activity against Staphylococcus aureus ATCC 29213 infected in C57BL6 mouse keratitis model assessed as log reduction in bacterial burden at 0.5 % administered 4 times daily at 2 hrs interval for 1 day; type: functional
Outline: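 C57BL6 mice, 6–8 weeks, 20–30 g, four per group, anesthetized with ketamine/xylazine. Right cornea scratched (three 1 mm cuts), 10 μL of 6×10^8 CFU/mL S. aureus ATCC 29213 in PBS applied topically. From day 1, 0.5% drug in PBS (12 mM, pH 7.2) given 4 times at 2 h intervals. Corneas homogenized in 0.9% NaCl/0.25% BSA, diluted, plated in duplicate on TSA, 48 h at 35 °C.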

[26] = Cytotoxicity in human Corneal fibroblasts assessed as LDH release at 100 uM after 24 hrs; type: cell-based; conditions: corneal fibroblast; outline: as §4
Lipid bilayer [27] = experiment: Membrane permeabilization activity in DOPE/DOPG large unilamellar liposomes assessed as leakage of calcein at 1:4 compound to lipid ratio by fluorescence assay; outline: as §5
Staphylococcus aureus [28] = experiment: Antibacterial activity against methicillin-resistant Staphylococcus aureus DB68004 after 24 hrs by broth microdilution method; type: functional; conditions: DB68004, 24 h; outline: as §2
[29] = Cytotoxicity against human Corneal fibroblasts assessed cell viability at 80 uM after 24 hrs by Cell Titer-Glo luminescent assay; type: cell-based, Corneal fibroblast; conditions: read-out: Activity; outline: as §3
[30] = Cytotoxicity in human Corneal fibroblasts assessed as LDH release at 50 uM after 24 hrs; type: cell-based; conditions: corneal fibroblast; outline: as §4
[31] = Cytotoxicity against human Corneal fibroblasts assessed cell viability at 50 uM after 24 hrs by Cell Titer-Glo luminescent assay; type: cell-based, Corneal fibroblast; conditions: read-out: Activity; outline: as §3

COC(=O)[C@H](CCCNC(=N)N)NC(=O)COc1cc(O)c2c(=O)c(OCC(=O)N[C@@H](CCCNC(=N)N)C(=O)OC)c(-c3ccc(OC)cc3)oc2c1CC=C(C)C
Activity (Staphylococcus aureus [1]): Dose-dependent effect
MIC (Staphylococcus aureus [2]): 1.56 µg/mL (≈ 1.89 µM)
MIC (Staphylococcus aureus [3]): 1.56 µg/mL (≈ 1.89 µM)
MIC (Staphylococcus aureus [4]): 1.56 µg/mL (≈ 1.89 µM)
Ratio [5]: > 511
Activity (Staphylococcus aureus [6]): 3 deltalog10CFU/ml
viability at 24 h, 30 µM [7]: 98.2%
MIC (Staphylococcus aureus [8]): 1.9 µM (≈ 1.57 µg/mL)
MIC (Staphylococcus aureus [9]): 3.13 µg/mL (≈ 3.79 µM)
Activity [10]: -1.52%
Activity (Staphylococcus aureus [11]): 3 deltalog10CFU/ml
MIC (Staphylococcus aureus [12]): 1.9 µM (≈ 1.57 µg/mL)
MIC (Staphylococcus aureus [13]): 3.13 µg/mL (≈ 3.79 µM)
MIC (Staphylococcus aureus [14]): 1.56 µg/mL (≈ 1.89 µM)
viability at 24 h, 100 µM [15]: 57.7%
Activity [16]: -2.3%
MIC (Staphylococcus aureus [17]): 3.13 µg/mL (≈ 3.79 µM)
MIC (Staphylococcus aureus [18]): 3.13 µg/mL (≈ 3.79 µM)
Activity [19]: 18.62%
MIC (Staphylococcus aureus [20]): 3.13 µg/mL (≈ 3.79 µM)
Activity (Staphylococcus aureus [21]): Active
MIC (Staphylococcus aureus [22]): 3.13 µg/mL (≈ 3.79 µM)
Activity (Staphylococcus aureus [23]): Active
Activity (Lipid bilayer [24]): 53.5%
Activity (Staphylococcus aureus [25]): Active
Activity [26]: 23.9%
Activity (Lipid bilayer [27]): 46%
MIC (Staphylococcus aureus [28]): 3.13 µg/mL (≈ 3.79 µM)
viability at 24 h, 80 µM [29]: 69.3%
Activity [30]: 0.05%
viability at 24 h, 50 µM [31]: 97.7%

Reference: ChEMBL document CHEMBL4011638, “Semisynthetic Flavone-Derived Antimicrobials with Therapeutic Potential against Methicillin-Resistant Staphylococcus aureus (MRSA)” (J Med Chem, 2017)
